Source: PubChem
Many of the other results were omitted from the sample, so hits are more common in it than they were.
T cruzi repl – inhibitors of intracellular T. cruzi growth, primary screen, luminescence, NIH3T3 host cells. T. cruzi beta-gal in NIH3T3, 90 h. inhibition, % (concentration not given with the values). 300,000 tested, 1.4% active. AID 1885, 2009;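 active = mean inhibition across valid replicates above about 55%, limit read from the data; inconclusive = mean below that limit but half or more replicates reach it; inactive = mean below it, under half of replicates reach it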;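 note: signal also drops with host cell toxicity which is not excluded here; 0% = plate median of DMSO wells and 100% = zero luminescence signal; higher percent means less beta-gal luminescence so fewer parasites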
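Test system: β-gal T. cruzi (Tulahuen C4) inside NIH/3T3 cells / Quantity: 5,000 cells/well / Measured by: luminescence from GalScreen with 0.05% NP40, read after 60 min / Medium: DMEM plus 2% FBS / Measure: parasite load inhibition, % / Reagent: Tulahuen C4 trypomastigotes, 5000/well / Schedule: co-culture of at least 90 h after 3 h attachment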
HSF1 inhib – HSF1 inhibitors in luciferase reporter cells, primary screen, cell-based, NIH3T3, luminescence. 300,000 tested, 0.77% active. NIH3T3-HGL HSE-luciferase, MG132-induced, luminescence 8 h; active compounds read low. activity change, negative = inhibition, % at 7.5 µM (by protocol);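 active = more than half of replicate wells show activity change below -50%, luminescence cut by over half; inconclusive = some wells, but at most half, below -50%; inactive = no replicate well below -50%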;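 note: luciferase reports HSF-1 transcriptional activity via heat shock element; 0% = median of DMSO wells and -100% = zero luminescence signal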
L major viab – Leishmania major promastigote growth inhibition, primary screen; inhibition, % at 10 µM; Leishmania major promastigotes, resazurin fluorescence viability; 200,000 tested, 9% active; in the data active = inhibition above about 50%;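 note: promastigotes grown with compound for 44 hours at 28 °C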
HSF1 activator – HSF-1 activators, primary screen, NIH3T3-HGL cells, MG132 stress, luminescence, single point. NIH3T3-HGL HSF-1 luciferase reporter, 8 h; 100% = twice DMSO control signal. activation, % at 9 µM. 300,000 tested, 1.7% active;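 active = mean replicate activation of at least 50% with a set share of replicates each reaching 50%; inconclusive = only one of those two conditions met; inactive = mean below 50% and too few replicates reaching it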;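 note: 0% = median of the neutral control wells and 100% = twice that signal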
Hsp70 act – Hsp70 transcriptional activators, primary screen, cell-based, HeLa, Hsp70 promoter luciferase, luminescence, 10 µM. 200,000 tested, 0.04% active. AID 1203, 2008. HeLa Hsp70 promoter luciferase reporter; scaled: vehicle 0, proteasome-inhibitor control 100%. activation, % at 10 µM;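 active = activation above the mean across all tested compounds plus 3 SD, cutoff set per campaign, cut at about 5.5% in these data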;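 note: 100% = MG132 at 30 µM as the positive control and 0% = DMSO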
* hit, by the source's call; ? = inconclusive; . = no result shown.

SMILES | T cruzi repl | HSF1 inhib | L major viab | HSF1 activator | Hsp70 act
CCCN1CCN(CCCNC(=S)Nc2ccc(OC)cc2)CC1 | 12 | -3 | -1 | 0 | 0
CCN(CC)c1ccc(/C=N/NC(=O)c2cccc(S(=O)(=O)Nc3ccccc3OC)c2)c(O)c1 | 27 | -16 | 100* | -17 | 0
Cc1ccc(Nc2nc(N)nc(CN3CCc4ccccc4C3)n2)cc1 | -13 | 4 | 18 | 3 | 0
O=C(Nc1ccc2oc(-c3cccnc3)nc2c1)c1ccc([N+](=O)[O-])o1 | 29 | -4 | 100* | -8 | 0
CCc1ccc2[nH]c(=O)c(CN(Cc3ccc4c(c3)OCO4)Cc3nnnn3C3CCCC3)cc2c1 | 49 | 34 | 97* | ? | 0
CCN(c1ccccc1)S(=O)(=O)c1ccc(OC)c(NC(=O)CNCCc2ccccc2)c1 | 58* | 10 | 52* | 21 | 0
CCOc1c(Cl)cc(CNCc2ccccn2)cc1OC | -11 | -3 | -2 | -3 | 0
O=C(NC1CCCCC1)C1CCN(c2nccs2)CC1 | -2 | -58* | -5 | -69 | 0
OCCC1CN(Cc2ccccc2OC2CCCC2)CCN1Cc1ccsc1 (centres undefined) | 25 | 9 | 61* | 14 | 0
CN(C)c1ccc(/C=N/NC(=O)C[n+]2ccccc2)cc1 | -2 | -14 | . | -7 | .
NC(=S)N/N=C/c1ccc(C23CC4CC(CC(C4)C2)C3)cc1 | 77* | 1 | . | -7 | .
CCOC(=O)C1(CCCc2ccccc2)CCN(C(=O)CN2C(=O)CSC2=O)CC1 | 2 | 15 | 4 | 23 | 0
O=C(NN1CCOCC1)c1ccc(S(=O)(=O)N2CCCCC2)cc1 | -11 | 0 | -1 | -3 | 0
CCN1CCN(CC(=O)N2c3ccccc3Sc3ccccc32)CC1 | 2 | -2 | . | 5 | .
CSc1n[nH]c(NCc2ccc(C)cc2)n1 | 19 | 8 | 4 | 18 | 0
CCN1/C(=C/c2ccc3cc(C)cc(C)c3[n+]2CC)Sc2cc(C)ccc21 | . | . | 100* | . | 0
CCN1CCN(c2cc(C)c3cc(NC(=S)N4CCCCC4)ccc3n2)CC1 | 58* | -26 | 58* | -34 | 1
O=C(COc1coc(CN2CCc3ccccc3C2)cc1=O)N1CCOCC1 | -12 | -5 | . | 14 | .
O=C(Nc1nc(-c2ccccc2)nc2ccccc12)c1ccc(F)cc1 | -13 | 2 | 8 | 14 | 0
O=C(NCc1ccc(Cl)cc1Cl)Nc1ccccc1 | 0 | 38 | . | 71* | .
C/C(=N\N1CCN(C)CC1)c1ccc(Cl)c(Cl)c1 | 18 | -4 | 81* | 1 | 0
CCCCN1Cc2cc(C(=O)c3cc(OC)ccc3O)cnc2NC1=O | 1 | 9 | -7 | 26 | 0
COc1cccc(C(c2nnnn2Cc2ccccc2)N2CCN(C(=O)c3ccco3)CC2)c1OC (centres undefined) | 22 | -8 | 79* | 0 | 0
CCc1ccc(N2C(=O)CC(Cn3nc(C)cc3C)C2=O)cc1 (centres undefined) | -10 | -3 | . | 3 | .
CCOC(=O)N1CCC(N2CCCC(C(=O)c3cccc(OC)c3)C2)CC1 (centres undefined) | 34 | -25 | . | -40 | .
Cc1ccnc(NC(=O)Cc2ccc(-c3ccccc3)cc2)c1 | 16 | 72 | . | 78* | .
C/C(=N\NC(=O)C1(C)CC1(Br)Br)c1cccc(NC(=O)C(C)(C)C)c1 (centres undefined) | 9 | -5 | 60* | -17 | 0
C=CCc1ccc(OCCOCCN(C)C)c(OC)c1 | -1 | 1 | 38 | -3 | 0
CCCCOc1ccc(C(O)C(CN2CCCCC2)c2ccccc2)cc1 (centres undefined) | 13 | 3 | 70* | 8 | -1
